Experimental data pooled from the literature.
Target: Protein kinase C zeta type (PRKCZ, Homo sapiens, UniProt Q05513)

| SMILES | test | conditions | measurement | value |
| --- | --- | --- | --- | --- |
| CCCOc1ccc(OC)c(F)c1C(=O)c1ccc(C(=O)N[C@@H]2CNC[C@H]2NC(=O)c2ccc3[nH]ncc3c2)cc1 | enzyme activity, inhibitor | 10 µM | remaining activity | 60% |
| CC(C)c1ccc(NC(=O)c2cccs2)c(-c2nc3ccccc3[nH]c2=O)c1 | enzyme activity, inhibitor | 1 µM | activity vs control | 97% |
| CCCS(=O)(=O)Nc1ccc(F)c(C(=O)c2c[nH]c3ncc(-c4ccc(Cl)cc4)cc23)c1F | enzyme activity, inhibitor | 1 µM | inhibition | < 20% |
| Cc1ccc(Nc2nccc(N(C)c3ccc4c(C)n(C)nc4c3)n2)cc1S(N)(=O)=O | enzyme activity, inhibitor | 0.3 µM | inhibition | -3% |
| COc1cc2ncnc(Nc3ccc(Oc4ccccc4)c(C)c3C)c2cc1OC | enzyme activity, inhibitor | 1 µM | inhibition | 14% |
| CCN(CC)CCNC(=O)c1c(C)[nH]c(/C=C2\C(=O)Nc3ccc(F)cc32)c1C | enzyme activity, inhibitor | 10 µM | inhibition | -2% |
| CC(C)(C)c1nc(-c2cccc(NS(=O)(=O)c3c(F)cccc3F)c2F)c(-c2ccnc(N)n2)s1 | enzyme activity, inhibitor, radiometric | 1 µM | remaining activity | 109% |
| CN1CCC2(CC1)NC(=O)c1c(c3ccc(Cl)c(Cl)c3n1C)C2C#N (racemic) | thermal stability, DSF | 10 µM | ΔTm | 0 °C |
| COc1cc(Cl)c(C(=O)N[C@@H](CN[C@H]2CC[C@@H](N)CC2)Cc2ccc(C#N)cc2)cc1-c1ccc(CN[C@H](C)c2ccc(C)cc2)o1 | enzyme activity, inhibitor | 1 µM | remaining activity | 91% |
| Cc1ccc(-n2nc(C(C)(C)C)cc2NC(=O)Nc2ccc(OCCN3CCOCC3)c3ccccc23)cc1 | enzyme activity, inhibitor | 10 µM | inhibition | -3% |
| COc1cc(Nc2cnc(C#N)c(O[C@H](C)CN(C)C)n2)ncc1-c1cnn(C)c1 | enzyme activity, inhibitor, radiometric | 1 µM | remaining activity | 121% |
| Cc1cc(NC(=O)c2cccc3cc(-c4cccc5[nH]nc(N)c45)ccc23)ccc1F | enzyme activity, inhibitor | 0.1 µM | activity vs control | 99% |
| Cc1sc(C(=O)NC2COC2)cc1-n1cc(NC(=O)Nc2c(F)cccc2Cl)cn1 | enzyme activity, inhibitor | 10 µM | remaining activity | 104% |
| CN(c1ncccc1CNc1nc(Nc2ccc3c(c2)CC(=O)N3)ncc1C(F)(F)F)S(C)(=O)=O | enzyme activity, inhibitor | 1 µM | inhibition | 0% |
| Nc1nc(NC2CCCCC2)sc1C(=O)c1ccccc1 | enzyme activity, inhibitor | 10 µM | remaining activity | 83% |
| COc1cc(-c2cc(-c3ccc(N4CCNCC4)cc3)cnc2C)cc(OC)c1OC | enzyme activity, inhibitor | 1 µM | inhibition | 3% |
| Cn1c2c(c3ccc(Cl)c(Cl)c31)C(C#N)C1(CCNCC1)NC2=O (racemic) | thermal stability, DSF | 10 µM | ΔTm | 0.9 °C |
| Cc1cnc(NC2CCOCC2)nc1-n1cnc(C(=O)NC(CN)c2cc(F)cc(Cl)c2)c1 (centres unmarked) | enzyme activity, inhibitor, radiometric | 1 µM | remaining activity | 106% |
| Cn1c(=O)n(-c2ccc(C(C)(C)C#N)cc2)c2c3cc(-c4cnc5ccccc5c4)ccc3ncc21 | enzyme activity, inhibitor | 10 µM | remaining activity | 123% |
| Cn1c2c(c3ccccc31)C(C#N)C(C)(C)NC2=O (centres unmarked) | thermal stability, DSF | 10 µM | ΔTm | -0.3 °C |
| O=C(Nc1cnn(-c2csc(C(=O)NC3COC3)c2)c1)Nc1c(F)cccc1Cl | enzyme activity, inhibitor | 5 µM | remaining activity | 93.6% |
| O=C1Nc2ccc(Cl)cc2C1=Cc1cc(Cl)c(O)c(Cl)c1 | cell-free assay | 0.5 µM | remaining signal | 95.3% |
| Cn1c2c(c3ccc(Cl)c(Cl)c31)C(C#N)C1(CCOCC1)NC2=O (centres unmarked) | thermal stability, DSF | 10 µM | ΔTm | -0.2 °C |
| c1ccc(CNc2nc(N3CCOc4ccccc43)nc3c2CCCC3)cc1 | target engagement in cells, inhibitor, chemoproteomics | 20 mM | inhibition | 17.3% |
| Cn1c2c(Cl)c(Cl)ccc2c2cn[nH]c(=O)c21 | thermal stability, DSF | 10 µM | ΔTm | 0 °C |
| CC(C)(C)C(=O)c1sc(NC2CCCCC2)nc1N | enzyme activity, inhibitor | 10 µM | remaining activity | 104% |
